Assay outcomes (PubChem BioAssay)
In the library only some 11% were active in any assay of this set; here they are far more common.
M1 antag = M1 muscarinic receptor (rat) antagonism. AID 628. 64,000 tested, 3.4% active. B-score at 10 µM. CHO-M1 cells, Fluo-4 calcium, ACh EC80 antagonist mode; stronger effect = lower value;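 active means calcium fluorescence response, raw or row-and-column corrected B-score, differing from the plate sample mean either way at a set confidence level, mostly lower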
Target sequence (P08482 whole entry, looked up): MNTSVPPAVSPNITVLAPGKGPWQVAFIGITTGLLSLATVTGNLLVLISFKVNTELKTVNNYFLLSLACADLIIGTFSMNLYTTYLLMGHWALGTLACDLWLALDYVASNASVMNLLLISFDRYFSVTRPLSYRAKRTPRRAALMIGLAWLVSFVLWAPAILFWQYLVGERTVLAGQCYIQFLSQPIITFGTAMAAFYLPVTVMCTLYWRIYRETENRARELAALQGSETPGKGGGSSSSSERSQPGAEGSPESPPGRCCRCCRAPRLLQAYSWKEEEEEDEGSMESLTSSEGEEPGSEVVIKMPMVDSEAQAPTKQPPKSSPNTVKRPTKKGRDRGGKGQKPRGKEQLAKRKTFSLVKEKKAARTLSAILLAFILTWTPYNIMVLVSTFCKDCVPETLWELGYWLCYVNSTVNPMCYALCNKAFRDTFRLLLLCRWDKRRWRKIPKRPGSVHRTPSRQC
S1P1 ag-PAM = S1P1 (human) agonism or agonism potentiation; P21453; S1P1 CRE-bla cells, forskolin, beta-lactamase FRET, potentiator mode; S1P1 agonist co-added at EC20, 2 nM; 100% = saturating reference agonist, 0% = basal; activation, % at 9.5 µM; 56,000 tested, 0.57% active;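 active means activation above a cutoff set at the mean activation of all tested compounds plus 3 SD, cut at about 54% in these data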;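 further: forskolin at 4 µM as EC80 and the EC20 agonist is SEW2871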
S1P3 agonist = agonists of human S1P3 receptor; S1P3 NFAT-BLA reporter cells, agonism, FRET ratio; relative to 1 µM S1P, basal subtracted; activation, % at 4.5 µM; Q99500; 60,000 tested, 0.1% active; AID 373;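 active means activation above the screen-wide mean plus 3 SD, cut at about 4.5% in these data, passing the limit was not always enough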
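Assay system: CHO cells stably expressing human S1P3, Gα16 and NFAT-β-lactamase reporter. Timing: overnight plating, 4 h compound 37 °C, 2 h substrate RT. Signal: β-lactamase FRET emission ratio 460/535 nm. Measure: percent activation versus median 1 µM S1P response, basal-subtracted, per plate. Repeats: primary screen single test, confirmation screen in triplicate.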
D1 allo mod = allosterically modulates the human D1 dopamine receptor | HEK293 D1, CRE-luciferase, dopamine EC30 potentiation; actives deviate in either direction | B-score at 10 µM | 58,000 tested, 5.9% active | AID 641;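 active means luminescence count or its row- and column-corrected plate score outside the 99.7% band of the plate's sample wells, on either side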
M1 agonist = agonists of M1 muscarinic receptor. 64,000 tested, 3% active. B-score at 10 µM. AID 626. CHO-M1 cells, Fluo-4 calcium fluorescence, agonist mode; stronger effect = higher value;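 active means fluorescence rise, raw or as B-score row- and column-corrected plate score, outside the 99.7% band of its plate's samples, either direction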
Large screens that a line does not name were inactive.

O=C(CSc1nnc(-c2csc3c2CCCC3)o1)Nc1ccccc1	D1 allo mod -2.28
Cc1cccc(-n2ncc3c(N4CCC(C)CC4)ncnc32)c1	D1 allo mod -4.27
OC(CN1CCN(c2ccccn2)CC1)Cn1c2ccccc2c2ccccc21 (stereo not given)	D1 allo mod -2.73
O=C(Cn1cnc2ccccc21)OCC(=O)N1CCCc2ccccc21	M1 agonist -2.4
Cn1ncc(C#N)c1NC(=O)c1nn2cccnc2c1Cl	none (no result: S1P1 ag-PAM)
Cc1cccn2c(=O)c3cc(C#N)c(=NC(=O)c4ccncc4)n(Cc4ccco4)c3nc12	M1 agonist 6.6
Clc1ccc(-c2nnc(NC3=NCCCCC3)o2)cc1	D1 allo mod -5.8
COc1ccc(N(C(=O)c2ccco2)S(=O)(=O)c2cc(OC)ccc2OC)cc1	M1 antag 1.9, D1 allo mod -2.2 (no result: S1P1 ag-PAM)
CC(=O)Nc1c(C(=O)c2ccccc2)oc2ccccc12	D1 allo mod 6
CCN1CCN(c2ncnc3c2cnn3-c2ccc(Cl)cc2)CC1	M1 antag -1.37 (no result: D1 allo mod)
COc1ccc(-c2ccc(-c3nnc(-c4ccncc4)o3)cc2)cc1	none
CCOC(=O)N1CCN(C(=O)Cn2cc3c(n2)CCCC3)CC1	M1 agonist -3.19
C=CCn1c(=N)n(CC(O)COc2ccccc2OC)c2ccccc21 (stereo not given)	D1 allo mod -5.4
CNC(=O)c1cc2c(=O)n3cc(C)ccc3nc2n(C(C)C)c1=N	M1 agonist 16.8
O=S(=O)(c1ccc(NC2CCCCC2)cc1)N1CCOCC1	none
CCN(CC)CCCN1C(=O)C(=O)/C(=C(/O)c2ccc(OC)c(Cl)c2)C1c1ccco1 (stereo not given)	none
Cc1ccc(-c2cc(C(=O)N3CCCC3)no2)cc1	D1 allo mod -5.2
O=C(c1c(F)c(F)c(F)c(F)c1F)N1CCN(c2cccc(C(F)(F)F)c2)CC1	none
COc1ccc(-c2cc3nc4c(c(N5CCC6(CC5)OCCO6)n3n2)CCCC4)cc1	D1 allo mod 3.7
CCOC(=O)N1CCN(c2c(NCC3CCN(Cc4cccc(C)c4)CC3)c(=O)c2=O)CC1	none
Cc1cc(NC(=O)NC(=O)c2ccc(F)cc2F)n[nH]1	D1 allo mod -3.3
O=C(Cc1ccc(S(=O)(=O)N2CCOCC2)s1)NCC1CCCCC1	D1 allo mod -7
CC(C)(C)C(=O)Cn1c(=N)n(Cc2ccccc2)c2ccccc21	D1 allo mod -3.3
Cc1ccc(Oc2ccc(S(=O)(=O)N3CCOCC3)cc2C(N)=O)c(-n2nc3ccccc3n2)c1	none
CC(Sc1cccc(C(F)(F)F)c1)C(=O)NC(N)=O (stereo not given)	none (no result: D1 allo mod)
COc1ccc(OC)c(NC(=O)c2ccc(NC(C)=O)cc2)c1	none
O=S(=O)(NCCCN1CCN(c2ccccc2F)CC1)c1cccc2cccnc12	D1 allo mod -2.9
CNC(=O)c1cc2c(=O)n3cc(C)ccc3nc2n(Cc2ccco2)c1=N	none
CCCOc1ccc(-c2nnc(-c3ccco3)o2)cc1	D1 allo mod -4.7
CC1CCN(CC(O)COc2ccc(F)cc2)CC1 (stereo not given)	D1 allo mod -5.6
CCOC(=O)c1c(NC(=O)c2ccn(CC)n2)sc2c1CCCC2	none
CCOC(=O)CNc1c(N2CCN(c3ccccn3)CC2)c(=O)c1=O	M1 antag 1.1
CCn1cc(C(=O)NC2CCCCCC2)c2cc(OC)c(OC)cc2c1=O	none (no result: S1P1 ag-PAM, S1P3 agonist)
CCN(CC)c1ccc2cc(C(=O)Nc3ccc(-n4cnnn4)c(OC)c3)c(=O)oc2c1	M1 agonist 20
C=CCn1nnnc1SCC(=O)Nc1cccc(OC)c1	M1 antag 11 (no result: S1P1 ag-PAM)
N#Cc1c(-c2ccccc2)nc(SCc2nc(N)nc(N3CCCCC3)n2)[nH]c1=O	D1 allo mod -3.2
c1ccc(-n2ncc3c(N4CCCCC4)ncnc32)cc1	D1 allo mod -6.93
O=S(=O)(NCCc1ccccc1F)c1cccc(S(=O)(=O)N2CCOCC2)c1	none (no result: S1P1 ag-PAM, S1P3 agonist)
COc1cc(S(=O)(=O)N2CCN(C(=O)c3ccccc3F)CC2)c(OC)cc1NC(C)=O	none
COc1cc(C(=O)NCc2cn3ccsc3n2)cc(OC)c1OC	none
COc1ccccc1NC(=O)CN1C(=O)C2(OCCCO2)c2ccccc21	D1 allo mod -2.64
CCOc1ccc(C(=O)Nc2c(C(N)=O)oc3ccccc23)cc1	S1P1 ag-PAM 54
CCCCNc1cc(=O)n(C)c(=O)[nH]1	M1 antag 0.73 (no result: D1 allo mod)
CCOc1cc(S(=O)(=O)NCC2OCCc3ccccc32)c(OCC)cc1-n1cnnn1 (stereo not given)	none
Cc1cccn2c(=O)c3cc(C(=O)N4c5ccccc5CC4C)n(C)c3nc12 (stereo not given)	D1 allo mod -4.8
N#Cc1c(N)sc(=S)c2c1CCN(Cc1ccccc1)C2	none
CCCC(=O)Nc1cccc(C(=O)Nc2nccs2)c1	none (no result: S1P1 ag-PAM, S1P3 agonist)
CCOC(=O)c1c(NC(=O)CSc2nnnn2C)sc(C)c1-c1ccc(C)cc1	none
Cc1ccc(-n2c(C)cc(C(=O)COC(=O)c3c(C)noc3C)c2C)cc1	S1P1 ag-PAM 62
O=C(CN(C1CCCCC1)S(=O)(=O)c1ccc(Cl)cc1)NCc1ccncc1	none
C1CN(c2nc3nonc3nc2N2CCOCC2)CCO1	none (no result: D1 allo mod)
O=CN1CC(=O)N(c2ccccc2)c2c([nH]c3ccccc23)C1	none
Cc1ccc(-n2c(SCC(=O)NCC3CCCO3)nc3n[nH]c(C)c3c2=N)cc1Cl (stereo not given)	none
CCCN1CCCc2cc(CN)ccc21	M1 agonist 5.7
O=C(Nc1ccc(N2CCOCC2)c(Cl)c1)c1ccco1	none
CCS(=O)(=O)c1ccc(S(=O)(=O)CC)s1	none
O=S(=O)(Nc1cccnc1)c1cccs1	M1 antag 2.36
COc1ccc(C2=C(O)C(C)N(c3ccccc3)C2=N)cc1OC (stereo not given)	D1 allo mod -3.5
Cc1cnc(C(=O)OCC(=O)N2CCN(C(=O)c3ccco3)CC2)cn1	none
CC(C)Oc1cc(O)c2c(=O)c(-c3ccc(O)cc3)coc2c1	S1P1 ag-PAM 107
CN(C)c1ccc(NC(=S)c2ccccn2)cc1	D1 allo mod -6.2
O=c1[nH]c2cnccc2n1-c1ccccc1	none (no result: D1 allo mod)
O=C(CN1CCC(n2nnc3cc(F)ccc32)CC1)Nc1ccccc1N1CCOCC1	D1 allo mod -3.1
CCOC(=O)c1ccc2[nH]c(C)c(CCC(C)=O)c(=O)c2c1	none
O=C(COc1ccc(Cl)cc1)N1CCN(c2ncccn2)CC1	none
CC(=O)C1=C(O)C(=O)N(Cc2ccco2)C1c1ccccc1 (stereo not given)	none
O=C(O)CCn1c(-c2ccccc2)cc2c1CCCC2=O	M1 antag 0.72 (no result: D1 allo mod)
